Series [1] deals with Nucleic Acid. As to the kind of experiment: Binding affinity to 5'-AAGCTA-3' DNA by surface plasmon resonance-biosensor method. It counts as nucleic-acid assay. The method in brief:
(§1)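 SPR biosensor at 25 °C. 5'-biotinylated DNA hairpins, about 400 RU, were captured on streptavidin chips, with one blank flow cell as reference. Running buffer was 0.01 M cacodylic acid pH 6.25, 0.1 M NaCl, 1 mM EDTA, 0.005% P20. Known polyamide concentrations were injected and fitted to one- or two-site models to give K1 and K2.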

Series [2] concerns Nucleic Acid. The experiment in a line: Binding affinity to 5'-ACGCGT-3' sequence in 125 bp 5'-[32P]-radiolabeled DNA at 0.5 uM after 30 mins by DNase1 footprinting analysis. The series is classed as nucleic-acid assay. The gist of the method:
(§2)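 A 125 bp radiolabeled PCR fragment was incubated 30 min at room temperature with polyamide in 10 mM Tris, 10 mM NaCl, pH 7. DNase I (0.02 U, with Mg2+/Mn2+, pH 8.0) then cleaved for 3 min, stopped by freezing on dry ice. Products were resolved on a denaturing 10% polyacrylamide urea gel and read by autoradiography.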

For series [3], the system named is Nucleic Acid. As to the kind of experiment: Binding affinity to 5'-ACGCGT-3' DNA by surface plasmon resonance-biosensor method. It counts as nucleic-acid assay. The method in brief: as §1
Series [4] deals with Nucleic Acid. As to the kind of experiment: Binding affinity to 5'-AAATTT-3' DNA by surface plasmon resonance-biosensor method. It counts as nucleic-acid assay. The method in brief: as §1
On the technique in general: In SPR one partner is held on a chip, and binding of the other changes the refractive index at the surface.

The test system of series [5] is Nucleic Acid. The experiment in a line: Binding affinity to 5'-ACACTT-3' DNA assessed as change in melting temperature at 1:3 of DNA/compound ratio by spectrophotometry. The series is classed as nucleic-acid assay. The gist of the method:
(§3)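 UV thermal melt (Cary spectrophotometer) of each duplex, 1 µM DNA with 3 µM polyamide, in 10 mM phosphate buffer with 12.5 mM NaCl, 1 mM EDTA, pH 6.2. ΔTM is the melting temperature of the DNA–polyamide complex minus that of duplex DNA alone.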

Series [6] has as its system Nucleic Acid. As to the kind of experiment: Binding affinity to 5'-ACGCGT-3' DNA assessed as macroscopic binding constant K1 by surface plasmon resonance-biosensor method. It counts as nucleic-acid assay. The gist of the method: as §1
Series [7] concerns Nucleic Acid. As to the kind of experiment: Binding affinity to DNA minor-groove 5'-ACGCGT-3' sequence at 9:500 of DNA/compound ratio by CD spectral analysis. It counts as nucleic-acid assay.
In series [8] the test system is Nucleic Acid. The experiment in a line: Binding affinity to 5'-AAATTT-3' DNA assessed as change in melting temperature at 1:3 of DNA/compound ratio by spectrophotometry. The series is classed as nucleic-acid assay. The method in brief: as §3
Series [9] deals with Nucleic Acid. As to the kind of experiment: Binding affinity to 5'-AAGCTA-3' DNA assessed as macroscopic binding constant K1 by surface plasmon resonance-biosensor method. The series is classed as nucleic-acid assay. The method in brief:
as §1

The test system of series [10] is Nucleic Acid. As to the kind of experiment: Binding affinity to 5'-AAATTT-3' DNA at 9:500 of DNA/compound ratio by CD spectral analysis. The series is classed as nucleic-acid assay.
The subject of series [11] is Nucleic Acid. As to the kind of experiment: Binding affinity to 5'-ACACTT-3' DNA at 9:500 of DNA/compound ratio by CD spectral analysis. It counts as nucleic-acid assay.
Series [12] has as its system Nucleic Acid. The experiment in a line: Binding affinity to 5'-ACGCGT-3' DNA assessed as change in melting temperature at 1:3 of DNA/compound ratio by spectrophotometry. The series is classed as nucleic-acid assay. The gist of the method: as §3
Series [13] has as its system Nucleic Acid. As to the kind of experiment: Binding affinity to 5'-ACGCGT-3' DNA assessed as macroscopic binding constant K2 by surface plasmon resonance-biosensor method. The series is classed as nucleic-acid assay. The method in brief: as §1
Series [14] concerns Nucleic Acid. The experiment in a line: Binding affinity to 5'-AAGCTA-3' DNA assessed as macroscopic binding constant K2 by surface plasmon resonance-biosensor method. The series is classed as nucleic-acid assay. The gist of the method: as §1
The subject of series [15] is Nucleic Acid. As to the kind of experiment: Binding affinity to 5'-ACGCGT-3' DNA at 30:80 of DNA/compound ratio by isothermal titration calorimetry. It counts as nucleic-acid assay. The gist of the method: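 ITC by the model-free method at 25 °C in 0.01 M cacodylic acid. Polyamide at 80 µM was injected into 30 µM DNA in 30 × 10 µL injections, every 300 s after a 300 s delay, up to a mole ratio of about 0.6:1. Integrated heats were corrected for nonspecific heats including dilution, and normalized ΔH was fitted linearly against mole ratio.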

In series [16] the test system is Nucleic Acid. The experiment in a line: Binding affinity to 5'-ACGCGT-3' DNA at 9:500 of DNA/compound ratio by CD spectral analysis. It counts as nucleic-acid assay.
For series [17], the system named is Nucleic Acid. As to the kind of experiment: Binding affinity to 5'-AAATTT-3' DNA. It counts as nucleic-acid assay.
Series [18] concerns Nucleic Acid. The experiment in a line: Binding affinity to DNA minor-groove 5'-ACCGGT-3' sequence. It counts as nucleic-acid assay.
The subject of series [19] is Nucleic Acid. As to the kind of experiment: Binding affinity to 5'-ACGCGT-3' sequence in 125 bp 5'-[32P]-radiolabeled DNA at 0.05 uM after 30 mins by DNase1 footprinting analysis. It counts as nucleic-acid assay. The gist of the method:
as §2

Series [20] relates to Nucleic Acid. As to the kind of experiment: Binding affinity to 5'-AAATTT-3' DNA assessed as macroscopic binding constant K1 by surface plasmon resonance-biosensor method. The series is classed as nucleic-acid assay. The gist of the method:
as §1

The subject of series [21] is Nucleic Acid. The experiment in a line: Binding affinity to DNA minor-groove 5'-ACGCGT-3' sequence. It counts as nucleic-acid assay.
Series [22] deals with Nucleic Acid. As to the kind of experiment: Binding affinity to 5'-ACCGGT-3' sequence in 125 bp 5'-[32P]-radiolabeled DNA at 100 uM after 30 mins by DNase1 footprinting analysis. It counts as nucleic-acid assay. The method in brief:
as §2

The test system of series [23] is Nucleic Acid. The experiment in a line: Binding affinity to 5'-AGCGCT-3' sequence in 125 bp 5'-[32P]-radiolabeled DNA at 100 uM after 30 mins by DNase1 footprinting analysis. It counts as nucleic-acid assay. The gist of the method: as §2
The test system of series [24] is Nucleic Acid. The experiment in a line: Binding affinity to 5'-ACGCGT-3' sequence in 125 bp 5'-[32P]-radiolabeled DNA at 20 uM after 30 mins by DNase1 footprinting analysis. The series is classed as nucleic-acid assay. The method in brief: as §2
In series [25] the test system is Nucleic Acid. The experiment in a line: Binding affinity to 5'-ACACGT-3' sequence in 125 bp 5'-[32P]-radiolabeled DNA at 100 uM after 30 mins by DNase1 footprinting analysis. It counts as nucleic-acid assay. The gist of the method: as §2
A short description of series [26]: Solubility of the compound in water. It counts as physicochemical. To be noted: buffer.

SMILES strings stand for the structures. The source made the active and inactive calls. The calls are words filed in the database; no cut-off is given here. A value given as a limit tells only on which side of the number the result lay.

`CN(C)CCNC(=O)c1nc(NC(=O)c2cc(NC(=O)c3nc(NC(=O)c4ccccc4)cn3C)cn2CCCN)cn1C`: the Kb in the series with Nucleic Acid [1] worked out at 2.1 ×10⁶ /M; in the series on Nucleic Acid [3] it was 1.5 ×10⁷ /M. For the same compound, the outcome in the series with Nucleic Acid [2], with Nucleic Acid [7], in the series on Nucleic Acid [10], with Nucleic Acid [11], in the series on Nucleic Acid [15] and in the series with Nucleic Acid [16] was Active. Also, the outcome in the series with Nucleic Acid [4] was inactive. The ΔTm in the series on Nucleic Acid [5] is 0 °C; in the series on Nucleic Acid [8], 7.6 °C; with Nucleic Acid [12], more than 25 °C. In addition, the K amounted to 8.7 ×10⁵ /M with Nucleic Acid [6], 2.9 ×10⁵ /M with Nucleic Acid [9], 2.7 ×10⁸ /M in the series on Nucleic Acid [13] and 1.2 ×10⁷ /M in the series on Nucleic Acid [14].
On to `CN(C)CCNC(=O)c1nc(NC(=O)c2cc(NC(=O)c3nc(NC=O)cn3C)cn2C)cn1C`, for which the K in the series on Nucleic Acid [17] was 5.3 ×10⁴ /M; with Nucleic Acid [6], 1.9 ×10⁸ /M; in the series on Nucleic Acid [18], 2.2 ×10⁵ /M; with Nucleic Acid [20], 5.3 ×10⁴ /M; in the series with Nucleic Acid [21], 1.9 ×10⁸ /M. In addition, the result in the series with Nucleic Acid [2] and in the series with Nucleic Acid [19] was Active. Also, the results for the ΔTm in the series on Nucleic Acid [8] and with Nucleic Acid [12] were 1 °C and 9 °C, respectively.
`CN(C)CCNC(=O)c1nc(NC(=O)c2cc(NC(=O)c3nc(NC(=O)c4ccccc4)cn3C)cn2C)cn1C`: the outcome in the series with Nucleic Acid [22], in the series on Nucleic Acid [4], with Nucleic Acid [23] and in the series with Nucleic Acid [25] was inactive. In addition, the Kb in the series with Nucleic Acid [1] was found to be 2.5 ×10⁵ /M; in the series with Nucleic Acid [3] it was 4.8 ×10⁶ /M. For the same compound, the results for the shift in melting temperature (ΔTm) with Nucleic Acid [5], in the series on Nucleic Acid [8] and in the series on Nucleic Acid [12] were 0 °C, 0 °C and 9 °C, respectively. The K was found to be 6.1 ×10⁴ /M in the series on Nucleic Acid [6], 2.3 ×10⁵ /M in the series on Nucleic Acid [9], 3.7 ×10⁸ /M in the series on Nucleic Acid [13] and 2.8 ×10⁵ /M in the series with Nucleic Acid [14]. Besides, the outcome with Nucleic Acid [7], with Nucleic Acid [15], in the series with Nucleic Acid [24] and in the series with Nucleic Acid [16] was Active.
Regarding `CN(C)CCNC(=O)c1nc(NC(=O)c2cc(NC(=O)c3nc(NC=O)cn3C)cn2CCCN)cn1C.Cl`, in [26], the solubility result is given as “soluble”.

What is called ΔTm is the shift of the melting midpoint relative to a reference.
